The species named for test [1] is Rattus norvegicus. Description: Equi-effective molar ratio expressed as the ratio of tested compound concentration to that of dequalinium that cause 50% inhibition of the AHP in rat sympathetic neurons. Type of test: functional, Sympathetic neuron.
Test [2] is filed under the species Rattus norvegicus. Nature of the test: Inhibition of after-hyperpolarization (AHP) in cultured rat sympathetic neurons. The format is functional. Conditions: Sympathetic neuron. The essentials:
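Compounds from 2 mM MeOH stocks, each tested at two to four concentrations on at least three cells. AHP inhibition was obtained by digitally subtracting blocker records from controls, with the peak difference given as % of control AHP at the same time point.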

The IC50 is the point on the concentration scale where inhibition reaches its midpoint. The low end stands for greater potency in that assay, the high end for weaker potency in that assay.

For the compound `Nc1cc[n+](Cc2ccc(/C=C/c3ccc(C[n+]4ccc(N)c5ccccc54)cc3)cc2)c2ccccc12`, the Ratio in test [1] is 1.46. In test [2], this compound displayed an IC50 of 940 nM.
For the compound `Nc1cc[n+](Cc2ccc(CCc3ccc(C[n+]4ccc(N)c5ccccc54)cc3)cc2)c2ccccc12`, the Ratio in test [1] amounted to 0.71. This compound yielded an IC50 in test [2] of 410 nM.
The like results for `Nc1cc[n+](Cc2ccc(CCCCc3ccc(C[n+]4ccc(N)c5ccccc54)cc3)cc2)c2ccccc12` were, in that order, 0.44 and 370 nM.
The corresponding values for `Nc1cc[n+](Cc2ccc(-c3ccc(-c4ccc(C[n+]5ccc(N)c6ccccc65)cc4)cc3)cc2)c2ccccc12` are 2.3 and 1900 nM.
The like results for `Nc1cc[n+](Cc2ccc3cc(C[n+]4ccc(N)c5ccccc54)ccc3c2)c2ccccc12` were, in that order, 0.83 and 490 nM.
In the case of `Nc1cc[n+](Cc2ccc3ccc4ccc(C[n+]5ccc(N)c6ccccc65)cc4c3c2)c2ccccc12`, in test [1], the Ratio is reported as 0.33. This compound also came in with an IC50 in test [2] of 200 nM.
In the case of `Nc1cc[n+](Cc2ccc(/C=C\c3ccc(C[n+]4ccc(N)c5ccccc54)cc3)cc2)c2ccccc12`, in test [1], the Ratio amounted to 0.24. In test [2], the IC50 was found to be 190 nM.
`Nc1cc[n+](Cc2ccc(-c3cccc(-c4ccc(C[n+]5ccc(N)c6ccccc65)cc4)n3)cc2)c2ccccc12`: in test [1], the Ratio was found to be 0.59. The same compound showed an IC50 in test [2] of 360 nM.
The like results for `Cc1cc(N)c2ccccc2[n+]1CCCCCCCCCC[n+]1c(C)cc(N)c2ccccc21.[Cl-].[Cl-]` [DEQUALINIUM CHLORIDE] were, in that order, 1 and 650 nM.
The like results for `Nc1cc[n+](Cc2ccc(Cc3ccc(C[n+]4ccc(N)c5ccccc54)cc3)cc2)c2ccccc12` were, in that order, 0.39 and 450 nM.
`Nc1cc[n+](Cc2ccc(CCCc3ccc(C[n+]4ccc(N)c5ccccc54)cc3)cc2)c2ccccc12`: in test [1], the Ratio worked out at 0.31. In addition, in test [2], it took 200 nM to reach half-maximal inhibition (IC50).
Take `Nc1cc[n+](Cc2ccc(C#Cc3ccc(C[n+]4ccc(N)c5ccccc54)cc3)cc2)c2ccccc12`: the Ratio in test [1] came to 1.41. The compound further displayed a 50% inhibitory concentration (IC50) in test [2] of 1000 nM.
The corresponding values for `Nc1cc[n+](Cc2ccc(-c3ccc(C[n+]4ccc(N)c5ccccc54)cc3)cc2)c2ccccc12` are 0.4 and 380 nM.
On to `Nc1cc[n+](Cc2ccc3c(c2)Cc2cc(C[n+]4ccc(N)c5ccccc54)ccc2-3)c2ccccc12`, for which the Ratio in test [1] is given as 0.33. In test [2], this compound showed an IC50 of 310 nM.
The like results for `Nc1cc[n+](Cc2cccc(-c3cccc(C[n+]4ccc(N)c5ccccc54)c3)c2)c2ccccc12` were, in that order, 0.55 and 290 nM.
Consider `Nc1cc[n+](Cc2ccc(C[n+]3ccc(N)c4ccccc43)cc2)c2ccccc12`, for which the Ratio in test [1] was 3.7. The compound further had an IC50 in test [2] of 2800 nM.

(Values after ChEMBL document CHEMBL1129450, “Synthesis, molecular modeling, and K+ channel-blocking activity of dequalinium analogues having semirigid linkers” (J Med Chem, 1996).)
